System: MS2 coat protein
Test: apparent Kd, MS2 coat protein; higher = weaker binding; RNA-MaP array; FMN 200 µM where present
Summary of the method: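 Each design was made on Illumina sequencing-chip clusters by stalled E. coli RNA polymerase and titrated with SNAP-549-labelled MS2 coat protein from 0.7 or 1.5 nM, doubling to 3 µM, in the absence and then the presence of constant ligand. The buffer was 100 mM Tris-HCl pH 7.5, 80 mM KCl, 4 mM MgCl2, BSA, DTT, yeast tRNA and Tween-20. The apparent Kd is the median of filtered per-cluster fits of binding curves, with green signal normalised to red-channel RNA signal and control-cluster median Fmax.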

[1] = designed as: ON switch for flavin mononucleotide, no ligand
[2] = ligand present: flavin mononucleotide, designed as: ON switch for flavin mononucleotide
[3] = designed as: OFF switch for flavin mononucleotide, no ligand
[4] = ligand present: flavin mononucleotide, designed as: OFF switch for flavin mononucleotide

| Sequence | apparent Kd [1] | apparent Kd [2] | apparent Kd [3] | apparent Kd [4] |
| --- | --- | --- | --- | --- |
| UGGUACAUCGGAGGAUAUCAUGUGUAAACAUGAGGAUCACCCAUGUCGUACGAGAGUACGGAGAUUGAGAAGGCCGAUGUACCU | 0.0887 µM | 0.0165 µM |  |  |
| UGGUACUAGGGAGGAUAUGGGAAGAGACAUGAGGAUCACCCAUGUUUAAGAAUGCCGAGAGGCAACUAGAAGGCCCUAGUACCU | 0.0388 µM | 0.00742 µM |  |  |
| UGGUACUAGGGAGGAUAUGGGAAGAUACAUGAGGAUCACCCAUGUAUAAGAAUGCCGAGAGGCAACUAGAAGGCCCUAGUACCU | 0.0108 µM | 0.00548 µM |  |  |
| UGGUACUAGGGAGGAUAUGGGAAGAUACAUGAGGAUCACCCAUGUGUAAGAAUGCCGAGAGGCAACUAGAAGGCCCUAGUACCU | 0.056 µM | 0.00658 µM |  |  |
| UGGUACUAGGGAGGAUAUGGGAAGAUACAUGAGGAUCACCCAUGUUUAAGAAUGCCGAGAGGCAACUAGAAGGCCCAAGUACCU | 0.425 µM | 0.0186 µM |  |  |
| UGGUACUAGGGAGGAUAUGGGAAGAUACAUGAGGAUCACCCAUGUUUAAGAAUGCCGAGAGGCAACUAGAAGGCCCUAGUACUU | 0.448 µM | 0.0202 µM |  |  |
| UGGUACUAGGGAGGAUAUGGGAAGAUACAUGAGGAUCACCCAUGUUUAAGAAUGCCGAGAGGCAACUAGAAGGCCCUGGUACCU | 0.459 µM | 0.0179 µM |  |  |
| UGGUACUAGGGAGGAUAUGGGAAGAUACAUGAGGAUCACCCAUGUUUAAGAAUGCCGAGAGGCAACUAGAAGGGCCUAGUACCU | 0.804 µM | 0.28 µM |  |  |
| UGGUACUAGGGAGGAUAUGGGAAGAUACAUGAGGAUCACCCAUGUUUAAGAAUGGCGAGAGGCAACUAGAAGGCCCUAGUACCU | 0.271 µM | 0.0156 µM |  |  |
| UGGUACUAGGGAGGAUAUGGGAAGAUACAUGAGGAUCACCCAUGUUUAAGUAUGCCGAGAGGCAACUAGAAGGCCCUAGUACCU | 1.44 µM | 0.116 µM |  |  |
| UGGUAGGGAGGAUAUCGGAGACCAAACAUGAGGAUCACCCAUGUGCCAUCCCGUGUAUCUUGAGAAGGUUCUACCA |  |  | 0.0149 µM | 0.0234 µM |
| UGGUCGGAGACAGGAUAUGUGACUGCAUAGUGCACAGAAGGGUCUACAUGAGGAUCACCCAUGUCACCGACCACCAAACAACAA | 0.626 µM | 0.0553 µM |  |  |
| UGGUGUGAAGGAUAUACAUGAGGAUCACCCAUGUAUGAGGUGUGUGUUGAGGUGGAGGGUAGAAGGUCAGGUGG |  |  | 0.0301 µM | 0.0306 µM |
| UGUAAGAUGCAGAAGGUGUUAGCUAGAGCUACGACAUGAGGAUCACCCAUGUACUAGAAACAGUACAAGGAUAUGCAUCUUACC | 0.0196 µM | 0.00643 µM |  |  |
| UGUAUGGACAGAGGAUAUACGGCUAGGAGAUACUAGCUACUAUUCCUCACAUGAGGAUCACCCAUGUAGAAGGCUGUCCAUACU |  |  | 0.018 µM | 0.145 µM |
| UGUCCAUAGCAGAAGGACAUGUAUAAUCAUGAAAACAUGAGGAUCACCCAUGUAGGAUAUGCUAUGGACUAAGAGCGAAAGCUC |  |  | 0.0199 µM | 0.297 µM |
| UGUCCAUAGCAGAAGGCUAGAAAACAUGAGGAUCACCCAUGUCAAAAGACUAGAGGAUAUGCUAUGGACUAAGAGCGAAAGCUC |  |  | 0.00397 µM | 0.00381 µM |
| UGUCGGAGCAGAGGAUAUUACAUGAGGAUCACCCAUGUAUAAAGAUCAAGCUGGAAACAGCAAUGUAAGAAGGCUGCUCCGACA |  |  | 0.0604 µM | 0.418 µM |
| UGUCGGAGCAGAGGAUAUUACAUGAGGAUCACCCAUGUAUGAAACAAUAGCUGGAAACAGCAAUGUAAGAAGGCUGCUCCGACA |  |  | 0.00594 µM | 0.0113 µM |
| UGUCGGAGCAGAGGAUAUUACAUGAGGAUCACCCAUGUAUGAACAAAUAGCUGGAAACAGCAAUGUAAGAAGGCUGCUCCGACA |  |  | 0.00582 µM | 0.00745 µM |
| UGUCGGAGCAGAGGAUAUUACAUGAGGAUCACCCAUGUAUGAACCAAUAGCUGGAAACAGCAAAGUAAGAAGGCUGCUCCGACA |  |  | 0.00628 µM | 0.0794 µM |
| UGUCGGAGCAGAGGAUAUUACAUGAGGAUCACCCAUGUAUGACCCAAUAGCUGGAAACAGCAAUGUAAGAAGGCUGCUCCGACA |  |  | 0.0146 µM | 0.295 µM |
| UGUGCGUAUGUGAGGAUAUGCUGGUCCUUGGAUCAGCAGAAGGCACAUGAGGAUCACCCAUGUGGUGUCGUACG |  |  | 0.114 µM | 0.185 µM |
| UGUGCGUAUGUGAGGAUAUGCUGGUCCUUGGAUCGGCAGAAGGCACAUGAGGAUCACCCAUGUGGUGUCGUACA |  |  | 0.493 µM | 0.0192 µM |
| UGUGCGUUGAUCUUCGAUCGGUGUACAUGAGGAUCACCCAUGUAGGAUAUUCAAAGACGCAGAUAGGAGAAGGACAUCGGAUUU |  |  | 0.0188 µM | 0.017 µM |
| UGUGCUAUGUAGAAGGCAGAUCUGAUUCAGAUCUGAGGAUAUACAUGAGGAUCACCCAUGUUAUGCACCAGCACGAGAGUGCAU |  |  | 0.0177 µM | 0.0918 µM |
| UGUGUGAGACAGGAUAUGCUGGAUGAGAGGCGGGUAGAAGGGUCUACAUGAGGAUCACCCAUGUGGCCGGUUGG |  |  | 0.017 µM | 0.0169 µM |

| Sequence | apparent Kd [1] | apparent Kd [2] | apparent Kd [3] | apparent Kd [4] |
| --- | --- | --- | --- | --- |
| UGUGUGUGGCAGGAUAUGCAGGUAAUAGGACGGGUAGAAGGGUCUACAUGAGGAUCACCCAUGUGGCCGGUUGG |  |  | 0.0161 µM | 0.016 µM |
| UGUGUGUGGCAGGAUAUUCCGGUCGUUGGUCGGGAAGAAGGGUCUACAUGAGGAUCACCCAUGUGACCGGUUGG |  |  | 0.0256 µM | 0.0262 µM |
| UGUUAAUAUCGAGGAUAUGUCUAGACACAUGAGGAUCACCCAUGUAUGUGUAUAGAAGGCGAUAUUAACAGCAUGUUACAUGCC | 0.0371 µM | 0.0177 µM |  |  |
| UGUUACUAGUAAGGAUAUACUUGCGAUAAGCUUGUAGAAGGUACAGUCUUUUGUAUAACAUGUUUACAUGAGGAUCACCCAUGU | 0.00971 µM | 0.00878 µM |  |  |
| UGUUAGUAGUGAGGAUAUACAUACACCUUACAUGAGGAUCACCCAUGUUUUAAGAUUGAUAGAUAGUAGAAGGCACAUGAUGAU | 0.059 µM | 0.023 µM |  |  |
| UGUUAUUUGACAGGAUAUUGAUUGUUAAGUUUUUACAUGAGGAUCACCCAUGUUGUUCAUUCGUACAAGAAGGGUCAAGUUUUU | 0.0728 µM | 0.0272 µM |  |  |
| UGUUGAUAGCAGAAGGACAUGAGGAUCACCCAUGUAUGGAUACAAAUUUAUGUAGGAUAUGCUAUUAACUAAGAGUGAGCGUUC |  |  | 0.00946 µM | 0.0425 µM |
| UGUUGUAUUACAGGAUAUCUAGUAUUUUAAUUUAGAGAAGGGUAUUCACAUGAGGAUCACCCAUGUAUAUACGAGGAAGUUGUG | 0.0513 µM | 0.0616 µM |  |  |
| UGUUGUAUUACAGGAUAUCUAUUAGCUUUAUUUAGAGAAGGGUAUUCACAUGAGGAUCACCCAUGUAUAUACGAGGAAGUUGUG | 0.0461 µM | 0.0502 µM |  |  |
| UGUUGUAUUACAGGAUAUCUAUUGUUUUUUUUUAGAGAAGGGUAUUCACAUGAGGAUCACCCAUGUAUAUACGAGGAAGUUGUG | 0.0607 µM | 0.0713 µM |  |  |
| UGUUGUUCAGGAUAUGAUGUAUAAUACAUGAGGAUCACCCAUGUAGGUCCUGAUUUGGCGUCAGAAGGGAAUGUUG |  |  | 0.0277 µM | 0.031 µM |
| UGUUUGUGACAGAAGGGCAUUUACAUGAGGAUCACCCAUGUUCAUCAUUGCAGGAUAUGUAUUUCAUGAGGAUCACCUAUGCUC | 0.201 µM | 0.0711 µM |  |  |
| UUAAAUCAUGUAGGAUAUGCAUGGCCAAGCUAGGCAGAAGGACAUGAGGAUCACCCAUGUUAUAGCUACCAAGUAAGGUGGCAA |  |  | 0.0329 µM | 0.279 µM |
| UUAAAUCAUGUAGGAUAUGCAUGGCGAAGCUACGCAGAAGGACAUGAGGAUCACCCAUGUUAUAGCGACCCAGUUCGGUUGCAA |  |  | 0.0943 µM | 0.23 µM |
| UUAAAUCAUGUAGGAUAUGCGUGGCGAAGCUAUGCAGAAGGACAUGAGGAUCACCCAUGUUCUGCGGUCUGCGUACAGAUCGCU |  |  | 0.0183 µM | 0.155 µM |
| UUAACAUGCUUAGGAUAUCGGAUUUUUUUUUUUCGAGAAGGAAGAUUCUUUUUUUUUUACAUGAGGAUCACCCAUGUUUAUUUU |  |  | 0.0102 µM | 0.00578 µM |
| UUAAGUCAUGUAGGAUAUCCGAUGCGAAGCGUUGGAGAAGGACAUGAGGAUCACCCAUGUUCUAGCGUCUGAGUACAGAUGCAA |  |  | 0.027 µM | 0.076 µM |
| UUAAUGAAGUAAGGAUAUACAUGAGGAUUUCUCGUAGAAGGUACUAUACAUGAGGAUCACCCAUGUGCCGGUCAGAAGACUGGA | 0.433 µM | 0.274 µM |  |  |
| UUAAUGUGAGGAUAUCAGGUGUGCUAGCGUACUGGUACAUCUGAGAAGGCACAUGAGGAUCACCCAUGUUCCAG |  |  | 0.0328 µM | 0.1 µM |
| UUAAUGUGAGGAUAUGGUAAAGAUAAGAUGAUGAAAGAACUCCAGAAGGCACAUGAGGAUCACCCAUGUAGAUG |  |  | 0.0395 µM | 0.0866 µM |
| UUACAGCACGGGUAGGAUAUGUAGGGUGGUACAUGAGGAUCACCCAUGUAUCCACCCUUCGAACGGCAGAAGGGCCUGUCACUGC | 0.0167 µM | 0.017 µM |  |  |
| UUACAUACAAAGGUACAUGAGGAUCACCCAUGUUUGUUGGGAAGAAGGGUAACAGUACUACACAUAUAGGAUAUUUCACAAAUA | 0.0524 µM | 0.04 µM |  |  |
| UUACAUACAAAGUUACAUGAGGAUCACCCAUGUUUAUUGGGAAGAAGGGUAACAGUAUUACAUAUAUAGGAUAUUUCACAAAUG | 0.409 µM | 0.251 µM |  |  |
| UUACGUCCCGUUUACAUGAGGAUCACCCAUGUCGAAAGAGCGGAGGAUAUGCUACCUAGUUGGUAGCAGAAGGCUGCAACGUCG | 0.0352 µM | 0.0465 µM |  |  |
| UUACUAUAACAGAAGGCUAGAUAAUAUAUAAAUGGAGGAUAUGUUACAUGAGGAUCACCCAUGUUUCACCCACAUGAGGAUCAC |  |  | 0.0164 µM | 0.0522 µM |
| UUACUAUUACAGAAGGUUAAAUAAUAUAUAAAUGAAGGAUAUGUAACAUGAGGAUCACCCAUGUUUCACCCACAUGAGGAUCAU |  |  | 0.00963 µM | 0.00957 µM |
| UUACUCAUGUAAGGAUAUGCAGCCGUUUCGGCUGCAGAAGGUACUAUAAUACAUGAGGAUCACCCAUGUCUUUUUAAUUUAGAU | 0.195 µM | 0.077 µM |  |  |

Reference: the EternaBench riboswitch data
